ChEMBL document CHEMBL5154683, “A 5-FU Precursor Designed to Evade Anabolic and Catabolic Drug Pathways and Activated by Pd Chemistry In Vitro and In Vivo” (J Med Chem, 2022)

Assays:
[1] = Prodrug conversion in human liver S9 fraction assessed as DH5FU metabolite formation at 1.6 mM incubated for 1 hr in presence of NADPH by 19F-NMR based analysis; type: ADME, subcellular; conditions: s9, 1 h, 1600 µM
In short: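 Compound added as 150 mM stock in DMSO-d₆, preincubated 5 min at 37 °C with enzyme mixture, then NADPH added (1 mM) and incubated 1 h at 37 °C, 600 rpm; controls without NADPH and without enzymes. Stopped with EtOAc, dried under N₂, redissolved in DMSO-d₆, DH5FU detected by ¹⁹F NMR vs authentic sample.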

HCT-116 [2] = assay: Antiproliferative activity against human HCT-116 cells assessed as reduction in cell viability at 100 uM incubated for 5 days in presence of Pd-resins at 0.8 mg/ml by PrestoBlue dye based assay relative to control; type: functional; conditions: time 5 day
In short: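 HCT116 seeded at 750 cells/well and grown 48 h. Medium then replaced with fresh medium with or without Pd resins (20–160 μg per well; 0.2–1.4 mg/mL). Compound added as 5 μL of a 2 mM stock in 2% DMSO/medium, incubated 5 d. PrestoBlue fluorescence read; values normalised to untreated cells within each resin dilution.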

HCT-116 [3] = assay: Antiproliferative activity against human HCT-116 cells assessed as reduction in cell viability measured after 5 days by PrestoBlue reagent based assay; type: functional; conditions: HCT-116, 120 h
In short: (§1)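 Cells in 10% FBS, 2 mM L-glutamine media at 37 °C, 5% CO₂ (HCT116 in McCoy's 5A, BxPC-3 in RPMI). Seeded at 3000 (HCT116) or 2500 (BxPC-3) cells/well and grown 48 h. Medium then replaced with drug-containing medium, 0.1% DMSO, for 5 d. PrestoBlue 10% v/v added for 1 h, fluorescence read ex 540/em 590 nm. Normalised to DMSO-only wells; sigmoidal variable-slope fit; n = 3.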

BXPC-3 = assay: Antiproliferative activity against human BxPC-3 cells assessed as reduction in cell viability measured after 5 days by PrestoBlue reagent based assay; type: functional; conditions: BXPC-3, 120 h; in short: as §1

Row | SMILES | Drug metabolism [1] | Activity (HCT-116 [2]) [%] | EC50 (HCT-116 [3]) [nM] | EC50 (BXPC-3) [nM]
1 | C#CCn1cc(F)c(=O)[nH]c1=O | Metabolite_Detected | 14 | – | –
2 | O=c1[nH]cc(F)c(=O)[nH]1 [FLUOROURACIL] | Metabolite_Detected | – | 500 | 140
